The list is a sample of the results.
HKDC1 act – increases human hexokinase HKDC1 activity. Q2TB90. recombinant HKDC1, G6PDH/diaphorase resazurin fluorescence; stronger effect = lower value. activity change, negative = activation, % at 20 µM. actives 0.056% (n = 340,000). AID 493187;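 active = activation of 40% or more at 20 µM, a change of -40% or lower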
Target sequence (Q2TB90 whole entry, looked up): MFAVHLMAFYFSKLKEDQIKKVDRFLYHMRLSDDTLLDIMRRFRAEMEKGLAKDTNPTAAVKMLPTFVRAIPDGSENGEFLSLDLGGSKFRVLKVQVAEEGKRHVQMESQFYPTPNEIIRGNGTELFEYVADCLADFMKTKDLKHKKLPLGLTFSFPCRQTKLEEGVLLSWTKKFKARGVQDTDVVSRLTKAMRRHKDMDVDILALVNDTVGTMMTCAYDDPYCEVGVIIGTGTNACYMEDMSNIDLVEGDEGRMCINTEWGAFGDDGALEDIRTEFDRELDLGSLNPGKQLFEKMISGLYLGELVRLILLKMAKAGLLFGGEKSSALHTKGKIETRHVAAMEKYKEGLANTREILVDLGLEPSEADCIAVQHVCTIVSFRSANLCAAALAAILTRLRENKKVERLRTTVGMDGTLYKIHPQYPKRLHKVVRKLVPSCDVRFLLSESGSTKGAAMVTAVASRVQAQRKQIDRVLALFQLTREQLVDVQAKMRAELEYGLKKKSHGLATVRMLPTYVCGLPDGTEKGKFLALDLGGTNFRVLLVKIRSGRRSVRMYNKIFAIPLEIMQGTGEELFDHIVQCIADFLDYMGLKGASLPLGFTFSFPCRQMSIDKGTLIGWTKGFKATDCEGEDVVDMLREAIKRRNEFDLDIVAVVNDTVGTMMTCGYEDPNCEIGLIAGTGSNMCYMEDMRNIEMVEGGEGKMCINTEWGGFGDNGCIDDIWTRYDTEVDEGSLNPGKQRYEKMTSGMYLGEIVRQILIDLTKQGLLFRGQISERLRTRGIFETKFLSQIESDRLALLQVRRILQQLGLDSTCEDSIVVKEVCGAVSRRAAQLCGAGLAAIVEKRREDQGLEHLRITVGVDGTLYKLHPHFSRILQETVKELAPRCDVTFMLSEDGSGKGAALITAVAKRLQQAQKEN
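Signal: coupled resazurin-to-resorufin fluorescence, Ex 525/Em 613 nm. Test system: in-house human HKDC1 enzyme, G6PDH and diaphorase coupling enzymes. Quantity: HKDC1 5 µg/mL. Timing: 90 min reaction at room temperature, dark.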
Starred values were filed as active, the others as inactive.

What do the screens show for `Cc1nnc(N=c2ssnc2Cl)o1`?
HKDC1 act: -88.2*

How did COc1ccc(NC(=O)CSc2ccc(-c3ccco3)nn2)cc1OC do in these assays?
HKDC1 act: 42.8

What do the screens show for `O=C(Nc1ccc(Nc2ccncc2)cc1)c1ccc(Nc2ccnc3ccc([N+](=O)[O-])cc23)cc1`?
HKDC1 act: 43.7

How did Cc1cc2nnc(SCC(=O)Nc3cc(S(=O)(=O)N4CCOCC4)ccc3Cl)n2c2ccccc12 do in these assays?
HKDC1 act: 47.8

Results for CCN(CC)CCNc1cc(C)nc2c1C(=O)C(=O)C=C2N1CCCCC1 ?
HKDC1 act: 45.2

What do the screens show for `CC(C)(C)c1nnc(N/N=C/c2cc(Br)ccc2O)n(N)c1=O`?
HKDC1 act: -43.2*

How did Nc1ccc(N)c(C(=O)O)c1 do in these assays?
HKDC1 act: 36.0

How did N#CC(C#N)=c1ccc2c(c1)N1C3=C(CCCC3)CC3CCCCC31N=2 (stereo unspecified) do in these assays?
HKDC1 act: 38.8

How did COc1ccc2c(c1)C(=NNC(=O)c1ccccn1)c1cc(OC)ccc1-2 do in these assays?
HKDC1 act: 42.4

What do the screens show for `COc1ccc2[nH]c3c4c(ccc3c2c1)C(=O)C=CC4=O`?
HKDC1 act: 51.1

How did Cc1ccc(C(=O)ONc2ccc(N=NC(=O)c3ccccc3O)cc2)cc1 do in these assays?
HKDC1 act: 65.0

How did COC(=O)CCC(=O)OC1(C)C(=O)C2=CN(c3ccccc3)C(c3ccc(OC)cc3)=CC2=C(Br)C1=O (stereo unspecified) do in these assays?
HKDC1 act: 38.2

Results for COc1cc(-c2ccc(Nc3ccccc3C(=O)O)c(OC)c2)ccc1Nc1ccccc1C(=O)O ?
HKDC1 act: 42.3

What do the screens show for `Oc1ccc(/C=N/NC(=S)Nc2cccnc2)c(O)c1`?
HKDC1 act: -40.3*

What do the screens show for `Cn1nccc1C(=O)N1CCN(c2cccc(Cl)c2)CC1`?
HKDC1 act: 38.7

How did Clc1ccc(N=c2ssnc2Cl)nc1 do in these assays?
HKDC1 act: -193.9*

What do the screens show for `CCN1CCN(c2cc3c(nn2)Oc2ccccc2N3C)CC1`?
HKDC1 act: -43.8*

How did O=C(NNC(=O)c1cccnc1)NC1CCCCC1 do in these assays?
HKDC1 act: -59.5*

Results for Cc1cc(C)n2cc(CSc3nnc(-c4ccccc4)c(-c4ccccc4)n3)nc2n1 ?
HKDC1 act: 38.0

What do the screens show for `c1ccc(Nc2cc(Nc3ccccc3)[nH]n2)cc1`?
HKDC1 act: -46.9*

How did COc1cccc(OC)c1-c1nn2c(-c3cc(-c4ccccc4)n[nH]3)nnc2s1 do in these assays?
HKDC1 act: 43.8

Results for CCCC(=O)N1CCN(Cc2ccc3c(c2)OCO3)CC1 ?
HKDC1 act: -56.9*

Results for Cc1cc(C)n(CCC(=O)N/N=C/c2ccc(O)cc2O)n1 ?
HKDC1 act: -42.3*

Results for CC(C)C(=O)N(c1cc2sc(=O)oc2c2ccccc12)S(=O)(=O)c1cccs1 ?
HKDC1 act: 45.0

Results for Cc1oc2c(c1C(=O)c1ccccc1)C(=O)C(=O)c1ccccc1-2 ?
HKDC1 act: 42.2

What do the screens show for `CCc1ccc(S(=O)(=O)/N=C2\C=C(Nc3cccc(C(=O)O)c3)C(=O)c3ccccc32)cc1`?
HKDC1 act: 52.7

Results for Cc1cc2cc(CN(Cc3cccs3)S(=O)(=O)c3ccc4c(c3)OCCO4)c(=O)[nH]c2cc1C ?
HKDC1 act: -47.0*

Results for COc1ccc(CN2CCn3nc(C(=O)NC(C)C)cc3C2=O)cc1 ?
HKDC1 act: -74.6*

How did COc1cccc2c1C(=O)C=C(C)C2=O do in these assays?
HKDC1 act: -43.4*

What do the screens show for `O=C(NCc1ccncc1)C(=O)N/N=C/c1ccc(OCc2ccccc2)cc1`?
HKDC1 act: -58.4*

Results for O=C(CN1C(=O)/C(=C2/SC(=S)N(CCS(=O)(=O)O)C2=O)c2ccccc21)Nc1cccc(C(F)(F)F)c1 ?
HKDC1 act: 36.2

Results for O=S(=O)(/N=C/c1c(O)ccc2ccccc12)c1ccccc1 ?
HKDC1 act: 44.2

What do the screens show for `CC(=NNC(=O)c1ccncc1)c1ccc(O)cc1O`?
HKDC1 act: -40.2*

How did CCOc1ccc2nc3cc(NCc4ccc(OC)cc4)ccc3c(N)c2c1 do in these assays?
HKDC1 act: 36.1

Results for CCN(CC)C(=O)c1ccc(C(=O)c2c(C)cc(C)cc2C)cc1 ?
HKDC1 act: 39.3

What do the screens show for `S=C(NCc1ccccn1)NN=Cc1ccccn1`?
HKDC1 act: -44.1*

How did N#C/C(=C(/O)CCl)c1nc2c(s1)CCc1ccccc1-2 do in these assays?
HKDC1 act: 43.5

Results for O=C1C=CC(=O)c2c(O)c(CO)c(CO)c(O)c21 ?
HKDC1 act: 48.5

How did O=S(=O)(O)c1cc(O)c2ccc(Nc3ccccc3)cc2c1 do in these assays?
HKDC1 act: 49.9

How did Cc1cccn2c(=O)c3cc(C(N)=S)c(=N)n(CCCN4CCOCC4)c3nc12 do in these assays?
HKDC1 act: -53.8*

Results for CC(=NNC(=S)SCc1ccccc1)c1ccccn1 ?
HKDC1 act: -46.5*

Results for COc1ccc2cc(/C=N/NC(=O)c3c(Cl)cnn3C)c(Cl)nc2c1 ?
HKDC1 act: -74.9*

What do the screens show for `O=C1C(Cl)=C(N2CCC(C(=O)O)CC2)C(=O)c2ccccc21`?
HKDC1 act: 49.6

How did O=C(O)c1ccc2ncsc2c1 do in these assays?
HKDC1 act: 40.7

How did NC1=C(Br)C(=O)c2ncccc2C1=O do in these assays?
HKDC1 act: 37.9

How did Cc1nc([N+](=O)[O-])c(Br)n1CC(=O)c1ccc2ccccc2c1 do in these assays?
HKDC1 act: 45.7

What do the screens show for `Cc1c(Cc2ccccc2)sc(NC(=O)Cc2ccccc2)c1C(N)=O`?
HKDC1 act: -52.4*

Results for Cc1onc(-c2ccccc2)c1C(=O)NNC(=S)NC(=O)/C=C/c1cccs1 ?
HKDC1 act: -57.2*

Results for CCc1ccc(S(=O)(=O)NCCc2cn3ccccc3n2)s1 ?
HKDC1 act: 39.4

What do the screens show for `Cc1cc(C)n(-c2ccc(NC(=O)C3CCN(Cc4cc(C)c(C)o4)CC3)cc2)n1`?
HKDC1 act: 41.0

How did O=C(CSc1n[nH]c(-c2ccccc2)n1)Nc1ncc(Br)cc1Br do in these assays?
HKDC1 act: 47.7

How did CCN1/C(=C/C=C/c2oc3ccc4ccccc4c3[n+]2CC)Oc2ccc3ccccc3c21 do in these assays?
HKDC1 act: 50.8

What do the screens show for `Oc1ccc(O)c(Cc2nc3ccccc3[nH]2)c1`?
HKDC1 act: 54.3

How did O=C(CSc1n[nH]c(-c2cccnc2)n1)Nc1ccc([N+](=O)[O-])cc1Br do in these assays?
HKDC1 act: 45.6

How did Cc1ccc(-c2nc(NC(=O)CSc3cc(C)c4ccccc4n3)ns2)cc1 do in these assays?
HKDC1 act: 56.8

How did O=C(O)c1ccccc1N=Nc1c(O)[nH]c2ccc([N+](=O)[O-])cc12 do in these assays?
HKDC1 act: 37.1

Results for CCN(CC)c1ccc(C(=C2C=CC(=[N+](CC)CC)C=C2)c2ccc(N(CC)CC)cc2)cc1 ?
HKDC1 act: 53.7

What do the screens show for `Cc1ccc(SSc2cc(C)ccc2N)c(N)c1`?
HKDC1 act: -44.3*

What do the screens show for `CC1COCC(C)N1C1=C(Cl)C(=O)c2ccccc2C1=O` (stereo unspecified)?
HKDC1 act: 37.9

Results for CCc1ccc(S(=O)(=O)/N=C2/C=C(Sc3ncn[nH]3)C(=O)c3ccccc32)cc1 ?
HKDC1 act: 71.3
